ChEMBL document CHEMBL3865807, “Syntheses and photodynamic activity of some glucose-conjugated BODIPY dyes” (Eur J Med Chem, 2016)
Calls of active or inactive are those of the source. The calls are words filed in the database; no cut-off is given here.

Tests used:
[1] = Drug uptake in human A549 cells assessed as mean fluorescence intensity at 2.5 uM after 16 hrs by flow cytometry (reference value: 5.4 +/- 1.5); type: ADME, cell-based; conditions: a549, 16 h
[2] = test system: A549; assay: Induction of morphological changes in human A549 cells assessed as cells with blebbing membranes up to 2.5 uM preincubated for 1 hr followed by 0.77 mW/cm2 white light irradiation for 80 mins measured after 24 hrs by phase contrast microscopy; type: functional, cell-based
Summary of the method: (§1)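 A549 cells (1×10^5/well) on coverslips given vehicle (0.1% DMSO) or compound (0.625, 1.25, 2.5 µM) for 1 h, then irradiated 80 min (0.77 mW/cm²); kept 24 h in regular medium and examined unstained by phase-contrast microscopy (40× objective); representative fields imaged; experiments done three times.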

[3] = Drug uptake in mitochondria of human A549 cells at 100 nM measured up to 4 hrs by Mito-Tracker green staining based confocal microscopy; type: ADME; conditions: a549, 4 h, 0.1 µM
Summary of the method: (§2)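 Overnight-seeded A549 cells loaded with dye (100 nM), incubation periods 0.5-4 h tested, then ER-Tracker Green (500 nM) or MitoTracker Green (100 nM) for 30 min at 37 °C; washed, confocal imaging: trackers ex 488/em 500-530 nm, dye ex 543/em 560-640 nm; overlap of images judged.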

[4] = Toxicity in human A549 cells assessed as alteration in cell morphology at 100 nM measured up to 4 hrs in dark by confocal microscopy; type: cell-based; conditions: a549, 4 h, 0.1 µM
[5] = test system: A549; assay: Induction of morphological changes in human A549 cells assessed as irregular disruptions in optical diffraction halo preincubated for 1 hr followed by 0.77 mW/cm2 white light irradiation for 80 mins measured after 24 hrs by phase contrast microscopy; type: functional, cell-based; summary of the method: as §1
[6] = Drug uptake in human L-132 cells assessed as mean fluorescence intensity at 2.5 uM after 2 hrs by flow cytometry (reference value: 4.6 +/- 1.2); type: ADME, cell-based; conditions: l132, 2 h
[7] = Drug uptake in human L-132 cells assessed as mean fluorescence intensity at 2.5 uM after 8 hrs by flow cytometry (reference value: 4.6 +/- 1.2); type: ADME, cell-based; conditions: l132, 8 h
[8] = organism: Bos taurus; assay: Binding affinity to calf thymus duplex DNA by UV-visible spectra analysis
[9] = Drug uptake in human A549 cells assessed as mean fluorescence intensity at 2.5 uM after 2 hrs by flow cytometry (reference value: 5.4 +/- 1.5); type: ADME, cell-based; conditions: a549, 2 h
[10] = Drug uptake in endoplasmic reticulum of human A549 cells at 100 nM measured up to 4 hrs by ER-Tracker green staining based confocal microscopy; type: ADME, cell-based; conditions: a549, 4 h, 0.1 µM; summary of the method: as §2
[11] = test system: A549; assay: Induction of morphological changes in human A549 cells assessed as increase in floating cells without adhering ability up to 2.5 uM preincubated for 1 hr followed by 0.77 mW/cm2 white light irradiation for 80 mins measured after 24 hrs by phase contrast microscopy; type: functional, cell-based; summary of the method: as §1
[12] = organism: Bos taurus; assay: Binding affinity to calf thymus duplex DNA assessed as decrease in intensities of maximum absorption at 50 uM by spectrophotometric titration analysis
[13] = Cytotoxicity against human WI38 cells assessed as reduction in cell viability at 50 uM under dark condition by MTT assay; type: toxicity, cell-based; conditions: wi-38, 50 µM
[14] = test system: A549; assay: Induction of apoptosis in human A549 cells assessed as accumulation at subG1 phase at 5 to 50 uM preincubated for 1 hr followed by 0.77 mW/cm2 white light irradiation for 80 mins measured after 24 hrs by propidium iodide staining based flow cytometry relative to control; type: functional
Summary of the method: (§3)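 Cells exposed 1 h to compound (5-50 µM; vehicle 0.1% DMSO), washed, then irradiated (0.77 mW/cm²) for 0, 30 or 80 min; after serum addition kept 24 h. PI/RNase A staining in hypotonic 0.1% citrate-0.1% Triton X-100, 30 min, 37 °C; sub-G1 peak by flow cytometry, debris gated out, ≥2×10^4 cells; five replicates, mean ± SEM.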

[15] = Induction of apoptosis in human A549 cells assessed as caspase 3 activation at 2.5 uM preincubated measured after 24 hrs under dark condition by immunoblot analysis; type: cell-based; conditions: a549, 24 h
[16] = Induction of apoptosis in human A549 cells assessed as accumulation at subG1 phase up to 50 uM measured after 24 hrs under dark condition by propidium iodide staining based flow cytometry; type: cell-based; conditions: a549, 24 h; summary of the method: as §3
[17] = test system: A549; assay: Induction of apoptosis in human A549 cells assessed as increase in caspase 9 activity at 2.5 uM preincubated for 1 hr followed by 0.77 mW/cm2 white light irradiation for 80 mins measured after 16 hrs in presence of caspase-9 inhibitor Z-LEHD-FMK by immunoblot analysis; type: functional, cell-based
[18] = test system: A549; assay: Photocytotoxicity against human A549 cells assessed as decrease in cell viability at 500 to 5000 nM preincubated for 1 hr followed by 0.77 mW/cm2 white light irradiation measured after 24 hrs by MTT assay; type: functional, cell-based; conditions: TDE = time-dependent effect
Summary of the method: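 A549 cells (1×10^4/well), plated overnight, given compound for 1 h in serum-free medium, washed twice with PBS, irradiated 0.5, 1, 2 or 4 h at 0.77 mW/cm² (37 °C, 5% CO₂), then 24 h in regular medium; MTT 0.5 mg/mL for 6 h, formazan dissolved in 0.01 N HCl/10% SDS, A550.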

[19] = Drug uptake in human A549 cells assessed as mean fluorescence intensity at 2.5 uM after 4 hrs by flow cytometry (reference value: 5.4 +/- 1.5); type: ADME, cell-based; conditions: a549, 4 h
[20] = test system: A549; assay: Induction of apoptosis in human A549 cells assessed as increase in caspase 3 activity at 2.5 uM preincubated for 1 hr followed by 0.77 mW/cm2 white light irradiation for 80 mins measured after 16 hrs by colorimetric method relative to control; type: functional
Summary of the method: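 A549 cells (1×10^6) given compound 2.5 µM for 1 h, then light 80 min; caspase activities measured at 16 h in whole-cell extracts with kits, colorimetric for caspase-3 and fluorimetric for caspase-8; untreated photo-exposed cells as control; five replicates, mean ± SEM.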

[21] = test system: A549; assay: Induction of morphological changes in human A549 cells assessed as changes in cell outline preincubated for 1 hr followed by 0.77 mW/cm2 white light irradiation for 80 mins measured after 24 hrs by phase contrast microscopy; type: functional, cell-based; summary of the method: as §1
[22] = test system: A549; assay: Induction of apoptosis in human A549 cells assessed as pro-caspase 3 level at 2.5 uM preincubated for 1 hr followed by 0.77 mW/cm2 white light irradiation for 80 mins measured after 8 hrs by immunoblot analysis relative to control; type: functional
Summary of the method: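 Whole-cell extracts from A549 cells (1×10^6) treated with 0 or 2.5 µM compound, photo-exposed 80 min, lysed in Tris pH 7.4/NaCl/EDTA/Triton with protease inhibitors; 30 µg protein on 12% SDS-PAGE, nitrocellulose, milk block, caspase-3 antibody overnight 4 °C, HRP secondary, chemiluminescence; band ratio to normal control (=1) after loading-control normalisation.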

[23] = Drug uptake in human L-132 cells assessed as mean fluorescence intensity at 2.5 uM after 16 hrs by flow cytometry (reference value: 4.6 +/- 1.2); type: ADME, cell-based; conditions: l132, 16 h
[24] = Cell cycle arrest in human A549 cells assessed as accumulation at subG1 phase at 2.5 uM preincubated for 1 hr followed by 0.77 mW/cm2 white light irradiation for 80 mins measured after 24 hrs in presence of 100 uM of beta-carotene by propidium iodide staining based flow cytometry (reference value: 8.2 +/- 1.1%); type: functional

Q: For `CCC1=C(C)C2=C(C)c3c(C)c(CC)c(C)n3[B-](F)(F)[N+]2=C1/C=C/c1ccc(O[C@H]2O[C@H](CO)[C@@H](O)[C@H](O)[C@H]2O)cc1`, which Flu intensity [1] is on record?
A: 41.6 to 52.5

Q: What about the Activity [2] of the same compound?
A: Active

Q: And the Drug uptake [3]?
A: Active

Q: And the Activity [4]?
A: Non-Toxic

Q: And the Activity [5]?
A: Dose-dependent effect

Q: What about the Flu intensity [6] of the same compound?
A: 63.5

Q: And the Flu intensity [7]?
A: 49.5

Q: And the Kb [8]?
A: 1.8 ×10⁴ /M

Q: And the Flu intensity [9]?
A: 95.3 to 98.5

Q: And the Drug uptake [10]?
A: Active

Q: What about the Activity [11] of the same compound?
A: Active

Q: What about the Activity [12] of the same compound?
A: Active

Q: And the Activity [13]?
A: Non-Toxic

Q: What about the “fold change (FC)” value [14] of the same compound?
A: 5 - 6

Q: What about the Activity [15] of the same compound?
A: Non-Toxic

Q: What about the Activity [16] of the same compound?
A: Non-Toxic

Q: What about the Activity [17] of the same compound?
A: Active

Q: And the Activity [18]?
A: Tde

Q: And the Flu intensity [19]?
A: 66.2 to 68.9

Q: And the “fold change (FC)” value [20]?
A: 2.9

Q: And the Activity [21]?
A: Dose-dependent effect

Q: What about the “fold change (FC)” value [22] of the same compound?
A: 0.8

Q: And the Flu intensity [23]?
A: 41.5

Q: And the Activity [24]?
A: 43.2%
